Results: ChEMBL document CHEMBL1158435, “Identification of a novel inhibitor of JAK2 tyrosine kinase by structure-based virtual screening” (Bioorg Med Chem Lett, 2009)
Active and inactive are the calls of the source. The rule behind the calls is not given here.

Assays:
[1] = tested on: HEL; experiment: Growth inhibition of HEL cells harboring Val617Phe mutation in JAK2 at 25 uM after 72 hrs by trypan blue exclusion assay; assay type: functional; settings: Homo sapiens, read-out: GI
How it was run: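 Screening assay of HEL growth inhibition. HEL cells carry JAK2-Val617Phe on both alleles. Each compound was tested at a single final concentration of 25 μM.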

[2] = biological target: Proto-oncogene tyrosine-protein kinase Src (Homo sapiens) (UniProt P12931); experiment: Inhibition of recombinant pp60c-Src autophosphorylation at 25 uM by Western blotting
How it was run: (§1)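 Cell-free c-Src kinase assay, with compound tested at 25 μM.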

[3] = Inhibition of pathological growth of human hematopoietic progenitor cells isolated from polycythemia vera patient assessed as erythroid colony formation at 2.5 uM after 14 days in absence of erythropoietin; assay type: functional; settings: 336 h, read-out: GI
[4] = tested on: Tyrosine-protein kinase JAK2 (Homo sapiens), O60674 [V617F]; experiment: Inhibition of recombinant JAK2-Val617Phe kinase activity at 25 uM after 30 mins by luminometry
How it was run: (§2)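 Cell-free kinase assay. Recombinant JAK2-Val617Phe protein (JH1+JH2) was incubated with increasing inhibitor concentrations. After the kinetic reactions, relative kinase inhibition was determined from the residual ATP level in each reaction.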

[5] = tested on: HEL; experiment: Reduction in phospho-JAK2 [pYpY1007/1008] level in HEL cells after 48 hrs by […]; assay type: functional, cell-based; settings: Homo sapiens
How it was run: (§3)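 HEL cells were treated across varying compound concentrations and exposure times. Phospho-JAK2 protein levels were then measured in the cells.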

[6] = tested on: HEL; experiment: Growth inhibition of HEL cells harboring Val617Phe mutation in JAK2 assessed as reduction in cell number at 0.001 to 10 uM after 48 hrs using trypan blue staining by hemocytometry; assay type: functional, cell-based; settings: Homo sapiens
How it was run: (§4)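 Four lines were compared: HEL (JAK2-Val617Phe on both alleles), CMK (JAK3-Ala572Val), Raji (c-Myc/heavy-chain locus translocation) and BSC-40 (green monkey kidney epithelial, SV-40 large T immortalized). Cells were exposed to compound over 10−9 to 10−4 M, and the read-out was cell number.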

[7] = tested on: CMK; experiment: Growth inhibition of human CMK cells harboring Ala572Val mutation in JAK3 assessed as reduction in cell number at 100 uM after 48 hrs using trypan blue staining by hemocytometry; assay type: functional, cell-based; how it was run: as §4
[8] = tested on: CMK; experiment: Growth inhibition of human CMK cells harboring Ala572Val mutation in JAK3 assessed as reduction in cell number at 0.001 to 10 uM after 48 hrs using trypan blue staining by hemocytometry; assay type: functional, cell-based; how it was run: as §4
[9] = biological target: Non-receptor tyrosine-protein kinase TYK2 (Homo sapiens) (UniProt P29597); experiment: Inhibition of TYK2 autophosphorylation transfected in mouse embryonic fibroblasts at 25 uM by Western blotting
How it was run: (§5)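 TYK2 autophosphorylation was measured within intact cells, with compound present at 25 μM.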

[10] = tested on: Raji; experiment: Growth inhibition of human Raji cells possessing […] between c-Myc gene on chromosome 8 and heavy chain locus on chromosome 14 assessed as reduction in cell number at 100 uM after 48 hrs using trypan blue staining by hemocytometry; assay type: functional, cell-based; how it was run: as §4
[11] = tested on: HEL; experiment: Reduction in phospho-JAK2 [pYpY1007/1008] level in HEL cells at 25 uM by […]; assay type: functional, cell-based; settings: Homo sapiens, TDE = time-dependent effect; how it was run: as §3
[12] = tested on: Raji; experiment: Growth inhibition of human Raji cells possessing […] between c-Myc gene on chromosome 8 and heavy chain locus on chromosome 14 assessed as reduction in cell number at 0.001 to 10 uM after 48 hrs using trypan blue staining by hemocytometry; assay type: functional, cell-based; how it was run: as §4
[13] = biological target: Non-receptor tyrosine-protein kinase TYK2 (Homo sapiens) (UniProt P29597); experiment: Inhibition of TYK2 transfected in mouse embryonic fibroblasts at 25 uM by Western blotting; how it was run: as §5
[14] = tested on: Tyrosine-protein kinase JAK2 (Homo sapiens), O60674 [V617F]; experiment: (§6) Inhibition of recombinant JAK2-Val617Phe kinase activity after 30 mins by luminometry; how it was run: as §2
[15] = biological target: Tyrosine-protein kinase JAK2 (Homo sapiens, UniProt O60674, V617F); experiment: as §6; how it was run: as §2
[16] = tested on: BSC-40; experiment: Growth inhibition of african green monkey BSC40 cells immortalized with SV40 large T antigen assessed as reduction in cell number at 0.001 to 10 uM after 48 hrs using trypan blue staining by hemocytometry; assay type: functional, cell-based; settings: Chlorocebus aethiops; how it was run: as §4
[17] = biological target: Proto-oncogene tyrosine-protein kinase Src (Homo sapiens) (UniProt P12931); experiment: Inhibition of recombinant pp60c-Src at 25 uM by Western blotting; how it was run: as §1
[18] = Inhibition of pathological growth of human hematopoietic progenitor cells isolated from polycythemia vera patient assessed as erythroid colony formation at 2.5 uM after 14 days in absence of erythropoietin; settings: 336 h, read-out: GI
[19] = tested on: BSC-40; experiment: Growth inhibition of african green monkey BSC40 cells immortalized with SV40 large T antigen assessed as reduction in cell number at 100 uM after 48 hrs using trypan blue staining by hemocytometry; assay type: functional, cell-based; settings: Chlorocebus aethiops; how it was run: as §4
[20] = tested on: HEL; experiment: Growth inhibition of HEL cells harboring Val617Phe mutation in JAK2 assessed as reduction in cell number at 100 uM after 48 hrs using trypan blue staining by hemocytometry; assay type: functional, cell-based; settings: Homo sapiens; how it was run: as §4

Proto-oncogene tyrosine-protein kinase Src (Homo sapiens), sequence (P12931 2-536 limits assumed): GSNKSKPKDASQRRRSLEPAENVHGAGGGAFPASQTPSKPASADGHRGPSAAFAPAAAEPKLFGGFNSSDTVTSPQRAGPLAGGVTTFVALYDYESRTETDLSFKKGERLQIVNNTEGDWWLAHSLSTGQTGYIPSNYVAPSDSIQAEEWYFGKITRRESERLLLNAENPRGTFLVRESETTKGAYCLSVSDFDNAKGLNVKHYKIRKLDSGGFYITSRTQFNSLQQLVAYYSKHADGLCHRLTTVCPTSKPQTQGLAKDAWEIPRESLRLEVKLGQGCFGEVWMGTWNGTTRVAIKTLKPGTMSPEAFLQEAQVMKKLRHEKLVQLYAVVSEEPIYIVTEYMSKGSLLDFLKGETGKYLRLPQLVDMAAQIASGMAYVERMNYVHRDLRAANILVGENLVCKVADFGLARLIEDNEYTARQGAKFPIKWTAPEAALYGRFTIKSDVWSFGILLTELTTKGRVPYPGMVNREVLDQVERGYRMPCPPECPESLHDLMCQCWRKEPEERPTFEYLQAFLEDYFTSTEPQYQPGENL
Non-receptor tyrosine-protein kinase TYK2 (Homo sapiens), sequence (P29597 whole entry): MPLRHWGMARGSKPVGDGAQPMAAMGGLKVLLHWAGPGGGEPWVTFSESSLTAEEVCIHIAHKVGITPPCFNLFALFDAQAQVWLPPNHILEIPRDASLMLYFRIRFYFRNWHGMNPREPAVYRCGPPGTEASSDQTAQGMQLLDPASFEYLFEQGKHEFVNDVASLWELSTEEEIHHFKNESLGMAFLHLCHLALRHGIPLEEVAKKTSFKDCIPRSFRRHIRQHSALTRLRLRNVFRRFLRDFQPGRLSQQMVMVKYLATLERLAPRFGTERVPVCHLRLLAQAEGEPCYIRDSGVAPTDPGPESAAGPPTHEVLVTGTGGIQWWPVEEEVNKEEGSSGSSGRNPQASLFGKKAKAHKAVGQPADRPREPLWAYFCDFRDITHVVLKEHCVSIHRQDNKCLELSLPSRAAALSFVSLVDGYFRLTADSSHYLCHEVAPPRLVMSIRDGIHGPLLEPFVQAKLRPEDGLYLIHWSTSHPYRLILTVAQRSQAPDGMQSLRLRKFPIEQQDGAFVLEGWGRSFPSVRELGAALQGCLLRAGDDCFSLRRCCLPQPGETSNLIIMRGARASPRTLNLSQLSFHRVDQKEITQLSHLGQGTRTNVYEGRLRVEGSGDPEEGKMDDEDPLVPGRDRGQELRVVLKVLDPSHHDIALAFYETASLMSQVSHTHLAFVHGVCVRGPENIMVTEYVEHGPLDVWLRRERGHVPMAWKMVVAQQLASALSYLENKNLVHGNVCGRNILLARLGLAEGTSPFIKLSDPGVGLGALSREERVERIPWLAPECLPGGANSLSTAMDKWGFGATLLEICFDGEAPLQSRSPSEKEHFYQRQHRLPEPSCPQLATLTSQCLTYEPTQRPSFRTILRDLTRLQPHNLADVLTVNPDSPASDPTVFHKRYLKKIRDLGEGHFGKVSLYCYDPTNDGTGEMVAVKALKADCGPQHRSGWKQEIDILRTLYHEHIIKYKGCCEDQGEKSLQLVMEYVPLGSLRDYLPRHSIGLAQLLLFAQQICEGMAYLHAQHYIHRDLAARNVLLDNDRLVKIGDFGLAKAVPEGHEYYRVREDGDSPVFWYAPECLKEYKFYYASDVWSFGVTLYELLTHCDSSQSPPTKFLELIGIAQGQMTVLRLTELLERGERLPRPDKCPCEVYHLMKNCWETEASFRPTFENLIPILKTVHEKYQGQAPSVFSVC
Tyrosine-protein kinase JAK2 (Homo sapiens), O60674 [V617F], sequence (O60674 whole entry V617F): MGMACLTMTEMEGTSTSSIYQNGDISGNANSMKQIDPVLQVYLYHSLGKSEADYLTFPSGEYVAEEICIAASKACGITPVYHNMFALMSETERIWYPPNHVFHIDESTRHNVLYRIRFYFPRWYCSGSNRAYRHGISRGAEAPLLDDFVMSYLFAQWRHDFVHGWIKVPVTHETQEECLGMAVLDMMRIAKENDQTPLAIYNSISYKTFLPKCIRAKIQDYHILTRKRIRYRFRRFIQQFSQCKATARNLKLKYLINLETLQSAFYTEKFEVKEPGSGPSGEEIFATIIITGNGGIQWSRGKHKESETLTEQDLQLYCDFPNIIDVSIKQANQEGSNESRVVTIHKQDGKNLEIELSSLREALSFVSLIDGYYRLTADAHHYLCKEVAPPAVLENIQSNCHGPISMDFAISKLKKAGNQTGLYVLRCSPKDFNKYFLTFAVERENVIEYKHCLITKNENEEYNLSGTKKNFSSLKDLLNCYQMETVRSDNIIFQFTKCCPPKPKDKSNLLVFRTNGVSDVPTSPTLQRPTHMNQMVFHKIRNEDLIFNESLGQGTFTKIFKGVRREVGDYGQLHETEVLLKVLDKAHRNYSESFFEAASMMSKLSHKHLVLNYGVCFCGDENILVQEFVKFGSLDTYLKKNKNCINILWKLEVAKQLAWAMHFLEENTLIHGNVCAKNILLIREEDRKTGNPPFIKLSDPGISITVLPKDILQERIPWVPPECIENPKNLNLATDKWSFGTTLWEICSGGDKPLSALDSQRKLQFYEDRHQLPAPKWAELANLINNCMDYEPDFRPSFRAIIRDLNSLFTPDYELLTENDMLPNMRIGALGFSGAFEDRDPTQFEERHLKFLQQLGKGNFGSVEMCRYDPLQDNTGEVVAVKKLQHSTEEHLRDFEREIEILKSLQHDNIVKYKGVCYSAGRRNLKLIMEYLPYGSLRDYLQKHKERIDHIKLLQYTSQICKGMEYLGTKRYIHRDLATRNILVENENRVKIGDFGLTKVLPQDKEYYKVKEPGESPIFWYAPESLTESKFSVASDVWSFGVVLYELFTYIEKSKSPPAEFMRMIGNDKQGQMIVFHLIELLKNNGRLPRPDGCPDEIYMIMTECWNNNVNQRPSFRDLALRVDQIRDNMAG
Tyrosine-protein kinase JAK2, sequence (O60674 whole entry V617F): as above

| SMILES | inhibition of growth at 25 µM [1] [%] | other results |
| --- | --- | --- |
| O=C(Nc1cc(Cl)ccc1Cl)Nc1ccc(Cl)cc1C(=O)c1ccccc1 | 24 |  |
| O=C(Nc1ccccc1)Nc1ccc2ccccc2c1 | 38 |  |
| NC(CSSCC(N)C(=O)c1ccccc1)C(=O)c1ccccc1 (stereo unspecified) | 30 |  |
| CC(CCc1ccccn1)(CCc1ccccn1)C(=O)c1ccccc1 |  | inhibition [2]: inactive |
| O/N=C(\c1ccccc1)c1ccc[n+](CCc2ccccc2)c1 | 38 |  |
| CC1=CN=C(NCCCCNC2=NC=C(C)/C(=C3/C=CC=CC3=O)N2)N/C1=C1/C=CC=CC1=O | 16 |  |
| OC1C=C(c2ccccc2)C(c2ccccc2)C(c2ccccc2)C1 (stereo unspecified) | 27 |  |
| O=C1C=Cc2ccccc2/C1=C/NNS(=O)(=O)c1cc(Cl)c(Cl)cc1Cl | 51 |  |
| O=C(Nc1ccc(Cc2ccc(NC(=O)Nc3cccc(C4=NCCN4)c3)cc2)cc1)Nc1cccc(C2=NCCN2)c1 | 13 |  |
| CC(C)(C)n1nc(-c2ccc(Cl)cc2)c2c(N)ncnc21 |  | inhibition [2]: Active |
| CC/C(=C(/CC)c1ccc(O)c(CN(CC)CC)c1)c1ccc(O)c(CN(CC)CC)c1 | > 99 | inhibition of growth at 2.5 µM [3]: > 50%; inhibition [4]: > 99%; Activity [5]: Dose-dependent effect; growth inhibition (GI) [6]: Active; growth inhibition (GI) [7]: Active; growth inhibition (GI) [8]: inactive; inhibition [9]: inactive; growth inhibition (GI) [10]: Active; Activity [11]: tde; growth inhibition (GI) [12]: inactive; inhibition [2]: inactive; inhibition [13]: inactive; Activity [14]: Dose-dependent effect; IC50 [15]: 60 nM; growth inhibition (GI) [16]: inactive; inhibition [17]: inactive; inhibition of growth at 2.5 µM [18]: > 50%; growth inhibition (GI) [19]: Active; growth inhibition (GI) [20]: Active |
| O=C(CC(=O)c1ccccc1)CC(O)(/C=C/c1ccccc1)c1ccccc1 (stereo unspecified) | 15 |  |
| O=C(CN1C=C(/C=N/O)C=CC1)C1CCC(C2CCC(C(=O)CN3CCCC(/C=N/O)C3)CC2)CC1 (stereo unspecified) | 8 |  |
| Cc1c(O)c2ccccc2c2c1sc(NCCCN(CCO)CCO)[n+]2C | 41 |  |
| O=C(CC(=O)CC(=O)c1ccccc1)CC(=O)c1ccccc1 | 67 |  |
| C/C(CC(=O)c1ccccc1)=N/CCCC/N=C(/C)CC(=O)c1ccccc1 | 19 |  |
| C/C(CC(=O)c1ccccc1)=N/CCCCC/N=C(\C)CC(=O)c1ccccc1 | 31 |  |
| CC(=O)c1c(O)cc(O)cc1-c1cc(=O)c2c(O)ccc(C(C)=O)c2o1 | 42 |  |
| NC(=O)c1cc(NC(=O)c2ccc(C(=O)Nc3cc(C(N)=O)cc(C4=NCCN4)c3)cc2)cc(C2=NCCN2)c1 | 10 |  |

| SMILES | inhibition of growth at 25 µM [1] [%] | other results |
| --- | --- | --- |
| Cc1cc(Cl)ccc1Nc1sc(C(=O)c2cc3cc(Cl)ccc3o2)c(N)c1C#N | 55 |  |
| O=C(/C=C(\O)c1ccc(F)cc1)C(=O)/C=C(\O)c1ccc(F)cc1 | 36 |  |
| O=C1C=C(NCCCC2CCCN3CCCCC23)C(=O)c2ccccc21 (stereo unspecified) | 27 |  |
| CCCCCCCCNC(C(=O)c1ccc(Cl)cc1)c1ccc(Cl)cc1 (stereo unspecified) | 7 |  |
| O=C(NCCNCCO)c1cccc(Nc2cc(O)c(O)c3ccccc23)c1 | 42 |  |
| CCc1[nH]nc(-c2ccc(OC)cc2)c1-c1ccccc1O | 40 |  |
| Nc1ccc(C(=O)Nc2ccc3cc(S(=O)(=O)O)cc(O)c3c2)cc1 | 39 |  |
| O=C(/C=C(\C=C\c1ccccc1)c1ccccc1)CC(=O)c1ccccc1 | 11 |  |
| O=C1C=Cc2ccccc2/C1=C/N/N=C(\C(=O)c1ccccc1)c1ccccc1 | 27 |  |
| COc1ccc2nc(NC(=O)Nc3ccc(C)c(NC(=O)Nc4nc5ccc(OC)cc5s4)c3)sc2c1 | 57 |  |
| O=P(O)(c1ccc(Cl)cc1)c1ccc(Cl)cc1 | 13 |  |
| O=C(Nc1ccc(Oc2ccc(NC(=O)Nc3ccc(-c4ccccc4)cc3)cc2)cc1)Nc1ccc(-c2ccccc2)cc1 | 13 |  |
| O=C(c1cccc([N+](=O)[O-])c1)c1c(O)oc2ccccc2c1=O | 40 |  |
| O=[N+]([O-])c1cc(/C=N/NS(=O)(=O)c2cc(Cl)c(Cl)cc2Cl)ccc1Cl | 27 |  |
| CCc1c(C#N)c(N)c2c(N)c(C(=O)c3ccccc3)sc2c1C | 30 |  |
| CCCCCCCNC1=C(OCC)C(=O)c2ccccc2C1=O | 24 |  |
| COc1ccc(-c2n[nH]c(=S)c(-c3ccccc3)c2-c2ccccc2)cc1 | 44 |  |
| CC(=O)c1cc(Cl)ccc1OCC(O)CNc1ccccc1C(=O)c1ccccc1 (stereo unspecified) | 41 |  |
